In the RNAGym collection of RNA variant scans (doi:10.1126/science.aae0568):
This sample holds only a part of the variants without activity.

B1: tRNA (parent)
chain: GUUCCGUUGGCGUAAUGGUAACGCGUCUCCCUCCUAAGGAGAAGACUGCGGGUUCGAGUCCCGUACGGAACG

Variants of: B1
Experiment: yeast fitness relative to wild type (ratio to wild type); higher = fitter; tRNA-Arg(CCU), competitive growth, 37 C, YPD
How it was run: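 Start and end populations of a pooled competition were compared by 100-nucleotide paired-end sequencing of gene amplicons. The Saccharomyces cerevisiae strains carried tRNA-Arg(CCU) gene variants at the native genomic locus, synthesised with a 3% per-site mutation rate at 69 sites, and competed in YPD at 37°C for 24 hours in six parallel replicates. Darwinian fitness relative to wild type was based on the change in genotype frequencies. Genotypes required ≥ 100 starting reads, and estimates < 0.5 were set to 0.5.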
Variant A15G A21G C34G A45G A65C has a yeast fitness of 0.67. With A15G C30G C55A the yeast fitness was ≤ 0.5. Variant A15C A69G has a yeast fitness of 0.877. With A15C C29A C66U the yeast fitness was ≤ 0.5. A15C C60A A70U gave a yeast fitness of 0.555. In the case of A15G C31G U35C A43C A57C G58A, the yeast fitness is reported as ≤ 0.5. A15G C27A A36G A43G A65G showed a yeast fitness of 0.571. Work on A15G A20G C31U yielded a yeast fitness of 0.59. For A15C G17C G50A A69U, the yeast fitness was ≤ 0.5. In the case of A15C C29G G44C A45U U47A, the yeast fitness is reported as ≤ 0.5. With A15C U35C A42G G67U the yeast fitness was ≤ 0.5. With A15C C34G U35G A36U U59A the yeast fitness was ≤ 0.5. For A15C C30A G63A, the yeast fitness was ≤ 0.5. For A15G C29A A42C A70U, the yeast fitness was ≤ 0.5. With A15G C24A G63A the yeast fitness was ≤ 0.5. In the case of A15C C31A A37U, the yeast fitness is reported as ≤ 0.5. In the case of A15C C34G A37U C46G, the yeast fitness is reported as ≤ 0.5. A15G A40G A65G gave a yeast fitness of 0.663. In the case of A15C G52C U64A, the yeast fitness is reported as ≤ 0.5. In the case of A15C A21U C24U, the yeast fitness is reported as ≤ 0.5. In the case of A15G C29G A37U, the yeast fitness is reported as ≤ 0.5. For A15C G39A C46U, the yeast fitness was 0.55. For A15C C49G, the yeast fitness was 0.652. In the case of A15C C49U, the yeast fitness is reported as 0.896. For A15C C27U A42C, the yeast fitness was ≤ 0.5. Work on A14U U59A G67A yielded a yeast fitness of 0.578. In the case of A15C U19C A65C, the yeast fitness is reported as 0.628. For A15C U16A A45U G48C C61U, the yeast fitness was ≤ 0.5. For A15C C66U, the yeast fitness was 0.605. A15G C29U A43C A69U showed a yeast fitness of 0.536. With A15C G39A A65G A70U the yeast fitness was ≤ 0.5. For A15C A20C A21U C30U A40U, the yeast fitness was ≤ 0.5. Variant A15G C30A A43G A57U has a yeast fitness of 0.529. For A15C A43C G48C, the yeast fitness was 0.544. For A15C U28A C34G C55A A57U U59C C60U, the yeast fitness was ≤ 0.5. Variant A15C U19C C62A has a yeast fitness of 0.536. In the case of A15C G56A C61U C66U, the yeast fitness is reported as ≤ 0.5. For A15C C30A A42C G56A A57U, the yeast fitness was 0.578. With A15C U16C G17C C49G the yeast fitness was ≤ 0.5. In the case of A15G A36U C55U A65U, the yeast fitness is reported as ≤ 0.5. Work on A15G C30A A65C yielded a yeast fitness of 0.609. In the case of A15C U16C A36U A65C, the yeast fitness is reported as ≤ 0.5. With A15G A70G the yeast fitness was 0.999. A15G A70C gave a yeast fitness of 1.04. Variant A15C U32A has a yeast fitness of 0.595. For A15G C24U C29U C30G U35G A43U, the yeast fitness was ≤ 0.5. In the case of A15G C27G A70U, the yeast fitness is reported as 0.543. Variant A15C C55G has a yeast fitness of 0.593. A15C C55U gave a yeast fitness of 0.625. For A15C A43U A65G, the yeast fitness was 0.583. A15G C24U C29U C30G U35G showed a yeast fitness of 0.737. For A15G A37C G48C, the yeast fitness was ≤ 0.5. With A15C G17A C22U G23C G51A A70U the yeast fitness was 0.596. A15C A37C U59C gave a yeast fitness of 0.814. In the case of A14U U54C C62U, the yeast fitness is reported as ≤ 0.5. Variant A14U U59G A65U has a yeast fitness of 0.547. In the case of A15C U19A A21G C22G C30U C55G, the yeast fitness is reported as ≤ 0.5. For A15G C24G A37G C49A, the yeast fitness was ≤ 0.5. For A15C G17A G38C, the yeast fitness was ≤ 0.5. Variant A15G C27U G58C has a yeast fitness of 0.717. In the case of A15G C31A A65G, the yeast fitness is reported as ≤ 0.5. For A15C C22U U54A, the yeast fitness was 0.636. A15C A43U C46A showed a yeast fitness of 0.502. Variant A15C C27G G39C U47A has a yeast fitness of 0.689. In the case of A15G C24U C29U C30G U35G A70G, the yeast fitness is reported as ≤ 0.5. With A15C A36U A37G A65C the yeast fitness was ≤ 0.5. With A15C G48C C61A the yeast fitness was ≤ 0.5. Variant A15G C31A A70U has a yeast fitness of 0.639. For A15C C27U C31A C55U G68A, the yeast fitness was ≤ 0.5. Work on A15C C33A yielded a yeast fitness of 0.578. A15G A37G showed a yeast fitness of 0.795. In the case of A15G A37C, the yeast fitness is reported as 0.666. In the case of A15C C31G C33G C55U, the yeast fitness is reported as ≤ 0.5. In the case of A15G C22U, the yeast fitness is reported as 0.871. For A15C A36G C49U G67U, the yeast fitness was 0.632. Variant A15G A37U A43C has a yeast fitness of 0.518. In the case of A15C A40C U54C, the yeast fitness is reported as ≤ 0.5. Work on A15C G63C yielded a yeast fitness of 0.616. A15C G63A showed a yeast fitness of 0.61. Variant A15C G41A G48C has a yeast fitness of 0.568. In the case of A15G A21C G39C A45G U53C, the yeast fitness is reported as ≤ 0.5. With A15G A36C G50A the yeast fitness was ≤ 0.5. Work on A15G C24G C66G G67A yielded a yeast fitness of 0.64. Variant A15G A37C G50C has a yeast fitness of 0.601. In the case of A15G A36C U47A G48C U54G A65C, the yeast fitness is reported as ≤ 0.5. A15G A42C A45C G48A gave a yeast fitness of 0.63. For A15C C22G A43C, the yeast fitness was ≤ 0.5. In the case of A15G A20C U54A, the yeast fitness is reported as ≤ 0.5. In the case of A15C U16C A37C C60A, the yeast fitness is reported as ≤ 0.5. With A15C A21G C22U A43U A57U the yeast fitness was ≤ 0.5. In the case of A15C G25A C27A C33U C34A C61U, the yeast fitness is reported as ≤ 0.5. For A15C C31U G48C A65C, the yeast fitness was ≤ 0.5. Variant A15G A42G A45C has a yeast fitness of 0.557. With A15C G23C C31U A57C C66U the yeast fitness was ≤ 0.5. In the case of A15C C22U G38A C55G, the yeast fitness is reported as ≤ 0.5. With A15G C24U C34U C61U the yeast fitness was ≤ 0.5. For A15C A20C C55U, the yeast fitness was ≤ 0.5. For A15C C30U G67A, the yeast fitness was ≤ 0.5. A15G A43U A57C gave a yeast fitness of 0.559. With A15C C29U G39C A42U G50U G51C A65U the yeast fitness was 0.527. With A15C A36U C55A A65U the yeast fitness was ≤ 0.5. With A15G C24G C29U the yeast fitness was ≤ 0.5. For A15G C31U, the yeast fitness was 0.987. A15G C31G showed a yeast fitness of 0.852. Variant A15G A65C has a yeast fitness of 0.867. In the case of A15C A36C G38C G52A, the yeast fitness is reported as ≤ 0.5. In the case of A15G A21G A42C C46A, the yeast fitness is reported as ≤ 0.5. Work on A15G C29U C34G A40C yielded a yeast fitness of 0.694. Variant A15C A57G has a yeast fitness of 0.812. With A15G A21C A65U the yeast fitness was 0.641. For A15G A20U C34A C60A A70C, the yeast fitness was ≤ 0.5. Variant A15C C24U has a yeast fitness of 0.601. With A15C C24A the yeast fitness was ≤ 0.5. In the case of A15C C49U U54C C55G U64C, the yeast fitness is reported as ≤ 0.5. Variant A15C C24G A69U has a yeast fitness of 0.533. In the case of A15C G23C C55A A65G, the yeast fitness is reported as ≤ 0.5. With A15C A36G G56A C61U the yeast fitness was ≤ 0.5. In the case of A15C C30G A42C G56A A57U G63A, the yeast fitness is reported as ≤ 0.5. In the case of A15C C30G U32C C34U C66U A70C, the yeast fitness is reported as ≤ 0.5. In the case of A15C G17A C29A C30U C62G U64A, the yeast fitness is reported as ≤ 0.5. With A15G A21C C24G A40U the yeast fitness was ≤ 0.5. In the case of A15C C24G A37C C60U, the yeast fitness is reported as ≤ 0.5. In the case of A15C C49A G67C, the yeast fitness is reported as ≤ 0.5. In the case of A15C C62U, the yeast fitness is reported as 0.755. In the case of A15C C62A, the yeast fitness is reported as 0.665. With A15C C46U A57G C66A the yeast fitness was ≤ 0.5. A15G C30G A43U C62A showed a yeast fitness of 0.611. In the case of A15C C46U C60U A65C, the yeast fitness is reported as ≤ 0.5. With A15C G17A A45C the yeast fitness was ≤ 0.5. A15C A40U A70U showed a yeast fitness of 0.563. In the case of A15G A21G C27U U47C G56C A57G C66G, the yeast fitness is reported as ≤ 0.5. With A15C A40C C49G the yeast fitness was ≤ 0.5. In the case of A15C G17C C31A G44C A70G, the yeast fitness is reported as ≤ 0.5. In the case of A15G A20U C29G A43G, the yeast fitness is reported as ≤ 0.5. For A15C A45C, the yeast fitness was 0.587. Variant A15C A45G has a yeast fitness of 0.583. For A15G C30A C62A, the yeast fitness was ≤ 0.5. For A15C U19A, the yeast fitness was 0.817. Variant A15C G39A C62U has a yeast fitness of 0.553. In the case of A15G A21C C24U, the yeast fitness is reported as ≤ 0.5. Work on A15G A43G yielded a yeast fitness of 0.975. In the case of A15C U19C A21G C34U, the yeast fitness is reported as ≤ 0.5. A15C A21G gave a yeast fitness of 0.58. For A15C U26C C62U, the yeast fitness was ≤ 0.5. In the case of A15G C24G U26A, the yeast fitness is reported as 0.656. In the case of A15C C30U C33G, the yeast fitness is reported as ≤ 0.5. In the case of A15C C55U A65G, the yeast fitness is reported as ≤ 0.5. A15C A42G showed a yeast fitness of 0.76. In the case of A15C C22A A42C C46A A65U, the yeast fitness is reported as ≤ 0.5. In the case of A15G A57G C62G C66U, the yeast fitness is reported as ≤ 0.5. Variant A15C G17A G18A A36C C55U C66A has a yeast fitness of 0.529. For A15C C60U C66A, the yeast fitness was ≤ 0.5. With A15C C33G A42C A45C the yeast fitness was ≤ 0.5. With A15C C27G G48A C49G the yeast fitness was ≤ 0.5. In the case of A15C G17C A36C G38C G48A, the yeast fitness is reported as ≤ 0.5. Work on A15G A20U C24G A42G U54C yielded a yeast fitness of 0.575. For A15G A21C U32C U64A, the yeast fitness was ≤ 0.5. In the case of A14U U59C A70C, the yeast fitness is reported as ≤ 0.5. With A15C A20G C33A A36C U47A the yeast fitness was ≤ 0.5. With A15C U19C C31G G56C C66U the yeast fitness was ≤ 0.5. For A14U U35C C66G, the yeast fitness was ≤ 0.5. In the case of A15C G17A A57G A65G, the yeast fitness is reported as ≤ 0.5. Work on A15C A20G G51A C55G yielded a yeast fitness of 0.532. For A15G C29A U64C, the yeast fitness was ≤ 0.5. For A15C C31U G63A, the yeast fitness was ≤ 0.5. With A15C C31U G38A G56C A70U the yeast fitness was 0.581. With A15C G17A A42U the yeast fitness was ≤ 0.5.
